Most compounds without a hit are left out; they make up all but 4.9% or so of the library.
STAT3 act: IL-6 driven STAT3 reporter potentiators, primary screen, U3A cells, luciferase, luminescence, MLSCN library | IL-6 STAT3-luciferase reporter; 100% = signal with IL-6 EC80 alone | activation (% of control), % at 5.6 µM | 0.91% of 190,000 active | AID 871, 2007;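 active means activation above the screen-wide mean of compound activation plus 3 SD, cut at about 130% in these data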;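 further: 0% = background luminescence of wells with medium and substrate only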
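Material: STAT1-lacking human U3A cells, STAT3 luciferase reporter | Benchmarks: IL-6-only wells as 100% reference | Probe or stimulus: IL-6 (33 ng/mL) | Timing: Compound 1 h, then IL-6 6 h at 37 °C | Detection: Luminescence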
STAT1 inh: STAT1 signaling inhibitors, primary screen, cell-based, HTS, luciferase reporter. AID 920, 2007. NIH 3T3 STAT1-luciferase reporter, IFN-gamma, luminescence. inhibition, % at 5.5 µM. 0.35% of 200,000 active;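 active means inhibition above a set limit, the mean inhibition across all tested compounds plus 3 SD, cut at about 34% in these data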;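 further: 0% = IFN-gamma with DMSO and 100% = IFN-gamma with 300 µM nifuroxazide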
FLuc inh counter: firefly luciferase enzyme inhibitors, primary screen, artefact control for luciferase-based inhibitor screens, biochemical, luminescence, ATPLite; Luciferin 4-monooxygenase (Photinus pyralis), P08659; 10 min; inhibition, % at 10 µM; 1.5% of 200,000 active; AID 1006, 2008;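 active means inhibition above about 50% when tested at 10 µM, limit read from the data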
Target sequence (P08659 whole entry, looked up): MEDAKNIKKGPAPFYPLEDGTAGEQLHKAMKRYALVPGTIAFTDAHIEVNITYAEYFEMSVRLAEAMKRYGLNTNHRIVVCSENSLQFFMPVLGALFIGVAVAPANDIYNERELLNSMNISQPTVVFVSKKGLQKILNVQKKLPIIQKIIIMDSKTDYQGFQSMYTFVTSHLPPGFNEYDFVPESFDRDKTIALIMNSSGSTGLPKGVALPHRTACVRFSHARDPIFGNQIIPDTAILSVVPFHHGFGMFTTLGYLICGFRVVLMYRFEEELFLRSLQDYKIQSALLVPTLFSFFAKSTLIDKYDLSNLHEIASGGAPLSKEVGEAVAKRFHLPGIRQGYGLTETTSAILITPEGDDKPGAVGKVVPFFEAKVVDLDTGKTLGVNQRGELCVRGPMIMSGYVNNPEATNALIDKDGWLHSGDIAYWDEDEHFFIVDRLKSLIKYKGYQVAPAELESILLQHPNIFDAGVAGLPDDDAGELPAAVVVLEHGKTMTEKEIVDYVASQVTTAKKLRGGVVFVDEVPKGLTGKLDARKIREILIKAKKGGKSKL
FLuc stim CS: FLuc activators, initial screening, artefact control for FLuc-dependent activation tests, biochemical, ATPlite luminescence; Luciferin 4-monooxygenase (Photinus pyralis), P08659; ATPlite luciferase biochemical, 10 min; 0 = ATP-free wells, 1 = DMSO control; activation factor at 10 µM; 200,000 tested, under 10 active; AID 1027, 2008;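 active means luciferase activation factor, scaled between plate controls, of at least 2 with compound at 10 µM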
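assay system = Luciferase/luciferin detection reagent, cell-free biochemical luciferase assay | also added = ATP substrate | times = 10 min post-reagent at room temperature | measured by = luminescence from luciferase reaction | measure = luciferase activation, seen as luminescence increase over controls | benchmarks = low control with PBS replacing ATP, high control enzyme plus ATP without compound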
STAT3 blocker: IL-6 driven STAT3 reporter inhibitors, primary screen, U3A cells, luciferase, luminescence, MLSCN library. IL-6 STAT3-luciferase reporter; host cell line lacks STAT1. 0.89% of 190,000 active. AID 862, 2007. inhibition, % at 5.5 µM;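 active means inhibition above the mean inhibition across all screened compounds plus 3 SD, cut at about 44% in these data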;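 further: 0% = DMSO only wells and 100% = 100 µM nifuroxazide control wells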
STAT1 activator: STAT1 signaling activators, primary screen, cell-based, HTS, luciferase reporter. activation (% of control), % at 5.5 µM. 2.6% of 200,000 active. NIH 3T3 STAT1-luciferase reporter, IFN-gamma, luminescence; 100% = IFN-gamma alone, no compound. AID 932, 2007;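 active means activation above the screen-wide mean activation plus 3 SD, cut at about 130% in these data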;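 further: raw ratio to IFN-gamma control signal so 100% means no change and 0% no light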
STAT1 act conf: STAT1 signaling activators, confirmation, cell-based, HTS, luciferase reporter; shares compounds with STAT1 activator; NIH 3T3 STAT1-luciferase reporter, IFN-gamma potentiation, luminescence; 100% = IFN-gamma EC80 alone, no compound; AID 1262, 2008; 97% of 1,200 active; activation (% of control), % at 5.7 µM;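 active means activation above a set limit carried over from the earlier primary STAT1 screen, cut at about 140% in these data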;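 further: simple ratio to median IFN-gamma plus DMSO wells so 0% means no light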
NFkB act STAT1ct: NF-kB reporter activators, TNF-alpha stimulated, counter-screen for STAT1 activator project, cell-based, HEK293T, luciferase luminescence. 100% = TNF-alpha with vehicle only. 43% of 1,200 active. activation (% of control), % at 5.7 µM. shares compounds with STAT1 activator;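 active means activation above the mean of solvent-only control wells plus 3 SD, set per campaign, cut at about 130% in these data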;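 further: TNF-alpha given at a submaximal dose yielding about 80% of full reporter signal; values are well signal over median control so 100% means no change and 0% no light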
STAT3 act 2: STAT3 reporter activation by STAT1 hits, confirmation, counter-screen for STAT1 activator project, U3A cells, luciferase, luminescence; AID 1316, 2008; 46% of 1,200 active; IL-6; cells lack STAT1; 100 = IL-6 alone, no compound effect; shares compounds with STAT1 activator; activation (% of control), % at 5.7 µM;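 active means activation above the solvent-only control well mean plus 3 SD, set per plate batch, cut at about 110% in these data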;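 further: 0% = no luminescence and 100% = median IL-6 plus DMSO wells; higher means more STAT3 reporter activation so hits are non-selective activators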
An asterisk follows results filed as active; / = no result given.

SMILES	STAT3 act	STAT1 inh	FLuc inh counter	FLuc stim CS	STAT3 blocker	STAT1 activator	STAT1 act conf	NFkB act STAT1ct	STAT3 act 2
O=C(Nc1nnc(C23CC4CC(CC(C4)C2)C3)s1)c1ccc(N2C(=O)CCC2=O)cc1	106	-8	-4	1	2	107	/	/	/
O=C1c2ccccc2NC2(CCCC2)N1O	105	3	-2	1	2	97	/	/	/
COc1ccc(/C=N\NC(=O)c2cc(O)c(O)c(O)c2)cc1CN1CCN(c2ccc(F)cc2)CC1	100	-2	-4	1	-1	102	/	/	/
O=C(N/N=C/c1oc(O)c2ccccc12)c1ccccc1O	102	1	10	0.9	0	99	/	/	/
CC(C)CN1C(=O)c2ccc(C(=O)Nc3ccccn3)cc2C1=O	100	-10	31	0.7	5	109	/	/	/
CC1(C)CC(=O)c2cnc(NC3CC3)nc2C1	107	-6	-12	1.1	-6	104	/	/	/
CC(=O)Nc1ccc(/C=N/NC(=S)NC(C)C)cc1	97	-3	0	1	11	103	/	/	/
CCOc1cccc2cc(-c3csc(NC(=O)CCC(=O)NCCCN4CCC(C)CC4)n3)c(=O)oc12	123	-57	8	0.9	-26	152*	157*	126	124*
O=C(/C=C/c1ccccc1)Nc1ccc(N2CCCCC2)cc1	110	-58	16	0.8	-12	151*	168*	125	105
S=C(c1ccc(-c2ccc(Cl)c(Cl)c2)o1)N1CCOCC1	110	-59	20	0.8	-5	157*	202*	144*	119*
O=c1c2c(nc3cc(-c4ccc(Br)cc4)[nH]n13)CCCC2	94	-112	58*	0.4	12	205*	281*	151*	106
N#C/C(=N\Nc1ccc(F)cc1)C(=N)N1CCCCC1	105	-59	55*	0.5	-1	155*	216*	127	115*
Cc1ccc(CN2CCSc3ccc(C(=O)NCc4ccccn4)cc32)cc1	104	-8	0	1	-4	107	/	/	/
Fc1ccccc1C1c2[nH]c3ccccc3c2CCN1Cc1ccoc1 (stereo not given)	129	-1	-9	1.1	-31	99	/	/	/
COc1cccc(/C=N/n2cnc3ccccc32)c1OC	95	-67	6	0.9	6	162*	205*	131	107
C=CCNc1ncnc2c1cnn2-c1ccc(Cl)cc1	90	-81	39	0.6	12	177*	266*	133	108
O=c1[nH]c2ccccc2nc1/C=C/c1ccc(F)cc1	99	-67	68*	0.3	5	159*	166*	130	107
CNc1ncc(C(=O)c2ccccc2)s1	118	-16	-1	1	-21	114	/	/	/
O=C(Nc1ccc2ccccc2c1)c1onc2c1CCCC2	93	-60	28	0.7	13	154*	270*	121	98
CC(C)(C)C(=O)OCCNc1nc(-c2ccccc2)nc2ccccc12	99	1	-6	1.1	4	100	/	/	/
O=C(/C=C/Nc1cccc(F)c1)c1ccco1	106	-51	76*	0.2	-6	154*	192*	125	116*
O=C(Nc1nc2ccccc2[nH]1)c1cccc([N+](=O)[O-])c1	107	-65	22	0.8	-2	156*	169*	125	120*
CN(C)c1ccc(C=Nc2ccccc2)cc1	98	2	-1	1	6	98	/	/	/
NC(=O)C1CCN(c2nc(-c3ccccc3)nc3ccccc23)CC1	100	8	-2	1	4	92	/	/	/
C=CCC1CCCC(=O)N2CC[C@H](O)C12 (stereo not given in full)	97	3	0	1	1	97	/	/	/
SMILES	STAT3 act	STAT1 inh	FLuc inh counter	FLuc stim CS	STAT3 blocker	STAT1 activator	STAT1 act conf	NFkB act STAT1ct	STAT3 act 2
Cc1ccc(COc2ccc(/C=N/O)cc2)cc1	108	-86	33	0.7	-13	176*	203*	136*	129*
O=C(Nc1ccc2c(c1)CCC2)c1ccccc1Br	90	-59	30	0.7	15	154*	218*	138*	112*
COC(=O)c1ccc(N2C(=O)C3CC(C)=C(C)CC3C2=O)cc1 (stereo not given)	94	6	-4	1	11	93	/	/	/
O=C(COc1ccccc1Br)NC1CCCC1	95	-24	6	0.9	8	121	/	/	/
COc1ccccc1/C=C/C(=O)N1CCOCC1	99	-1	-5	1.1	8	101	/	/	/
Cc1ccc2nc(-c3ccc(NC(=O)CN4C(=O)c5ccccc5C4=O)cc3)sc2c1	98	-69	38	0.6	4	162*	180*	130	118*
O=c1[nH]n(-c2ccc(F)cc2)c2ncccc12	101	-3	-4	1	8	103	/	/	/
CCC(=O)Nc1nc2ccc3sc(C)nc3c2s1	116	-79	40	0.6	-14	168*	189*	121	143*
O=C(NC1CCCCC1)C1Cc2ccccc2CN1S(=O)(=O)c1ccc(F)cc1 (stereo not given)	107	-1	-6	1.1	-7	101	/	/	/
C(=N\N=C\c1ccccc1)/c1ccccc1	102	-64	79*	0.2	4	158*	186*	145*	103
CCOCCCNC(=S)N1CCC(C(=O)c2ccc3c(c2)OCCO3)CC1	102	2	2	1	5	97	/	/	/
O=C(Nc1ccc2nc(-c3ccccc3)[nH]c2c1)c1ccco1	79	-6	42	0.6	28	105	/	/	/
CCOC(=O)c1sc(NC(=O)c2ccc(C)s2)cc1C	85	-82	62*	0.4	21	175*	193*	138*	95
